According to ChEMBL document CHEMBL2169747, “Synthesis and biological properties of highly sequence-specific-alkylating N-methylpyrrole-N-methylimidazole polyamide conjugates” (J Med Chem, 2012):
The source made the active and inactive calls. The rule behind the calls is not given here.

Columns and labels:
[1] = system: A549; assay: Cytotoxicity against human A549 cells assessed as cell growth inhibition after 48 hrs by microplate reader analysis; format: functional, cell-based; conditions: A549, 48 h
In short: (§1)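 Medium was RPMI-1640 for EBC-1, A549 and DU145, and DMEM for PC-3, SK-N-SH and K562. Both media had 10% heat-inactivated FBS plus penicillin/streptomycin; cells were kept at 37 °C, 5% CO2. Cells were seeded at 5000/well and given compound from DMSO stock (final 0.1% DMSO) for 48 h. Viability was read by WST-8 colorimetry, absorbance at 450 and 600 nm, and IC50 determined.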

[2] = system: PC-3; assay: Cytotoxicity against human PC3 cells assessed as cell growth inhibition after 48 hrs by microplate reader analysis; format: functional, cell-based; conditions: PC-3, 48 h; in short: as §1
[3] = Cytotoxicity against human EBC1 cells assessed as cell growth inhibition after 48 hrs by microplate reader analysis; format: functional, cell-based; conditions: EBC-1, 48 h; in short: as §1
[4] = system: SK-N-SH; assay: Cytotoxicity against human SK-N-SH cells assessed as cell growth inhibition after 48 hrs by microplate reader analysis; format: functional, cell-based; in short: as §1
[5] = system: K562; assay: Cytotoxicity against human K562 cells assessed as cell growth inhibition after 48 hrs by microplate reader analysis; format: functional, cell-based; conditions: K562, 48 h; in short: as §1
[6] = system: DU-145; assay: Cytotoxicity against human DU145 cells assessed as cell growth inhibition after 48 hrs by microplate reader analysis; format: functional, cell-based; conditions: DU-145, 48 h; in short: as §1
[7] = system: A549; assay: Downregulation of PTPRK gene expression in human A549 cells at 100 nM after 12 hrs by microarray analysis relative to control; format: functional
In short: (§2)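 A549 cells (RPMI-1640, 10% heat-inactivated FBS, penicillin/streptomycin, 37 °C, 5% CO2) seeded at 4 × 10^5 per 60 mm dish. Exposed 12 h to conjugate at 21, 26, 34 or 100 nM in medium with 0.1% DMSO, against 0.1% DMSO control. Whole-genome (~25 000 genes) expression profiled by microarray.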

[8] = system: A549; assay: Downregulation of FUT8 gene expression in human A549 cells at 100 nM after 12 hrs by microarray analysis relative to control; format: functional
In short: (§3)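 A549 cells, 4 × 10^5 per 60 mm dish, were exposed to conjugate for 12 h in medium with 0.1% DMSO; vehicle control was 0.1% DMSO. Whole human genome (~25 000 genes) expression was profiled by microarray and expression compared with the control.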

[9] = system: A549; assay: Downregulation of RPS6KC1 gene expression in human A549 cells at 100 nM after 12 hrs by microarray analysis relative to control; format: functional; in short: as §2
[10] = system: A549; assay: Downregulation of ELP4 gene expression in human A549 cells at 100 nM after 12 hrs by microarray analysis relative to control; format: functional; in short: as §3
[11] = system: A549; assay: Downregulation of SUPT3H gene expression in human A549 cells at 100 nM after 12 hrs by microarray analysis relative to control; format: functional; in short: as §2
[12] = system: A549; assay: Downregulation of Q8TC78 gene expression in human A549 cells at 100 nM after 12 hrs by microarray analysis relative to control; format: functional; in short: as §2
[13] = system: A549; assay: Downregulation of EFA6R gene expression in human A549 cells at 100 nM after 12 hrs by microarray analysis relative to control; format: functional; in short: as §3
[14] = system: A549; assay: Downregulation of NP_112224.1 gene expression in human A549 cells at 100 nM after 12 hrs by microarray analysis relative to control; format: functional; in short: as §3
[15] = system: A549; assay: Downregulation of NP_653244.1 gene expression in human A549 cells at 100 nM after 12 hrs by microarray analysis relative to control; format: functional; in short: as §2
[16] = system: A549; assay: Downregulation of GULP1 gene expression in human A549 cells at 100 nM after 12 hrs by microarray analysis relative to control; format: functional; in short: as §3
[17] = system: A549; assay: Downregulation of SEMA3A gene expression in human A549 cells at 100 nM after 12 hrs by microarray analysis relative to control; format: functional; in short: as §2
[18] = system: A549; assay: Downregulation of PDE7B gene expression in human A549 cells at 100 nM after 12 hrs by microarray analysis relative to control; format: functional; in short: as §2
[19] = system: A549; assay: Downregulation of UVRAG gene expression in human A549 cells at 100 nM after 12 hrs by microarray analysis relative to control; format: functional; in short: as §2
[20] = system: A549; assay: Downregulation of XRCC4 gene expression in human A549 cells at 100 nM after 12 hrs by microarray analysis relative to control; format: functional; in short: as §2
[21] = system: A549; assay: Downregulation of NP_060504.1 gene expression in human A549 cells at 100 nM after 12 hrs by microarray analysis relative to control; format: functional; in short: as §3
[22] = system: A549; assay: Downregulation of NCOA1 gene expression in human A549 cells at 100 nM after 12 hrs by microarray analysis relative to control; format: functional; in short: as §3
[23] = system: A549; assay: Downregulation of FAF1 gene expression in human A549 cells at 100 nM after 12 hrs by microarray analysis relative to control; format: functional; in short: as §3
[24] = system: A549; assay: Downregulation of TCF12 gene expression in human A549 cells at 100 nM after 12 hrs by microarray analysis relative to control; format: functional; in short: as §2
[25] = system: A549; assay: Downregulation of NP_056993.2 gene expression in human A549 cells at 100 nM after 12 hrs by microarray analysis relative to control; format: functional; in short: as §3
[26] = system: A549; assay: Downregulation of DYM gene expression in human A549 cells at 100 nM after 12 hrs by microarray analysis relative to control; format: functional; in short: as §3
[27] = system: A549; assay: Upregulation of HES2 gene expression in human A549 cells at 100 nM after 12 hrs by microarray analysis relative to control; format: functional
In short: (§4)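 4 ×10^5 A549 cells seeded per 60 mm dish and treated 12 h with conjugate (21, 26, 34 or 100 nM) in medium; control medium contained 0.1% DMSO, with conjugates added as 0.1% DMSO solutions. Whole human genome (~25 000 genes) expression profiled by microarray against the DMSO control. A549 culture: RPMI-1640 with 10% heat-inactivated FBS, penicillin/streptomycin, 37 °C, 5% CO2.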

[28] = system: A549; assay: Upregulation of MDM2 gene expression in human A549 cells at 100 nM after 12 hrs by microarray analysis relative to control; format: functional; in short: as §4
[29] = system: A549; assay: Upregulation of BTG2 gene expression in human A549 cells at 100 nM after 12 hrs by microarray analysis relative to control; format: functional; in short: as §2
[30] = system: A549; assay: Upregulation of RRAD gene expression in human A549 cells at 100 nM after 12 hrs by microarray analysis relative to control; format: functional; in short: as §4
[31] = system: A549; assay: Upregulation of BBC3 gene expression in human A549 cells at 100 nM after 12 hrs by microarray analysis relative to control; format: functional; in short: as §2
[32] = system: A549; assay: Upregulation of NPPC gene expression in human A549 cells at 100 nM after 12 hrs by microarray analysis relative to control; format: functional; in short: as §4
[33] = system: A549; assay: Upregulation of U124 gene expression in human A549 cells at 100 nM after 12 hrs by microarray analysis relative to control; format: functional; in short: as §4
[34] = system: A549; assay: Upregulation of CDKN1A gene expression in human A549 cells at 100 nM after 12 hrs by microarray analysis relative to control; format: functional; in short: as §4
[35] = system: A549; assay: Upregulation of GADD45A gene expression in human A549 cells at 100 nM after 12 hrs by microarray analysis relative to control; format: functional; in short: as §4
[36] = system: A549; assay: Upregulation of FDXR gene expression in human A549 cells at 100 nM after 12 hrs by microarray analysis relative to control; format: functional; in short: as §4
[37] = system: Nucleic Acid; assay: Induction of 208-bp PCR fragment DNA cleavage at 10 to 200 nM after 12 h by PAGE analysis

In the case of CC(=O)Nc1cn(C)c(C(=O)Nc2cn(C)c(C(=O)Nc3cc(C(=O)NCCC(=O)Nc4cc(C(=O)NCCCC(=O)Nc5cn(C)c(C(=O)NCCC(=O)Nc6cc(C(=O)Nc7ccc8[nH]c(C(=O)N9CC(CCl)c%10c9cc(O)c9ccccc%109)cc8c7)n(C)c6)n5)n(C)c4)n(C)c3)n2)n1 (racemic), the IC50 [1] is reported as 100 nM, the IC50 [2] is reported as 29.5 nM and the IC50 [3] is reported as 550 nM. The IC50 [4] was 129 nM, the IC50 [5] was 15.5 nM and the IC50 [6] was 11.2 nM. The “fold change (FC)” value [7] was 0.026, the “fold change (FC)” value [8] was 0.035 and the “fold change (FC)” value [9] was 0.038. For the same compound, the “fold change (FC)” value [10] was 0.045, the “fold change (FC)” value [11] was 0.052 and the “fold change (FC)” value [12] was 0.056. For the same compound, the “fold change (FC)” value [13] was 0.058, the “fold change (FC)” value [14] was 0.058 and the “fold change (FC)” value [15] was 0.061. For the same compound, the “fold change (FC)” value [16] was 0.062, the “fold change (FC)” value [17] was 0.063 and the “fold change (FC)” value [18] was 0.064. For the same compound, the “fold change (FC)” value [19] was 0.066, the “fold change (FC)” value [20] was 0.067 and the “fold change (FC)” value [21] was 0.068. For the same compound, the “fold change (FC)” value [22] was 0.068, the “fold change (FC)” value [23] was 0.071 and the “fold change (FC)” value [24] was 0.074. The “fold change (FC)” value [25] was 0.076, the “fold change (FC)” value [26] was 0.08 and the “fold change (FC)” value [27] was 19.2. The “fold change (FC)” value [28] was 15.6, the “fold change (FC)” value [29] was 13 and the “fold change (FC)” value [30] was 11.2. The “fold change (FC)” value [31] was 10.7, the “fold change (FC)” value [32] was 10.5 and the “fold change (FC)” value [33] was 10.3. For the same compound, the “fold change (FC)” value [34] was 9, the “fold change (FC)” value [35] was 8.3 and the “fold change (FC)” value [36] was 8.2. The Activity [37] was “Active”.
